The nature of test [1]: Cytotoxicity against multidrug-resistant human KBV1 cells by MTS/PMS assay. It counts as functional, cell-based. Particulars: KB-V1. The gist of the method: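 Mycoplasma-free KB-V1 carcinoma cells, selected from KB-3-1 for vinblastine resistance and obtained from the NCI Laboratory of Cell Biology. They show a full multidrug-resistance phenotype including P-170 glycoprotein efflux pump expression. Cytotoxicity expressed as IC50.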

Test [2] is described as follows: Cytotoxicity against drug-sensitive human KB-3-1 cells by MTS/PMS assay.
A short description of test [3]: Resistance index, ratio for IC50 for multidrug-resistant human KBV1 cells to IC50 for drug-sensitive human KB-3-1 cells.

Molecules are shown by their SMILES.

What is called IC50 is the concentration needed to halve the response being measured. Read a high IC50 as lower potency.

With `COc1ccc(C2=C(c3ccc(OC)c(OC)c3)C[C@H]3CCCN3C2)cc1`, the half-inhibitory concentration (IC50) in test [1] was determined as 2440 nM; in test [2], 2630 nM.
The like results for `COc1ccc(C2=C(c3ccc(O)cc3)CN3CCC[C@@H]3C2)cc1OC` were, in that order, 425 nM and 403 nM.
On the same counts, the results for `COc1cc2c3c(c4ccc(O)cc4c2cc1OC)CN1CCC[C@@H]1C3` are 10 nM and 7 nM.
With `COc1cc2c(cc1O)c1c(c3cc(OC)c(OC)cc32)C[C@H]2CCCN2C1`, the results for the concentration for half-maximal inhibition (IC50) in test [1] and in test [2] were 17 nM and 15 nM, respectively.
On the same counts, the results for `COc1cc2c3c(c4ccc(OC)c(OC)c4c2cc1OC)C[C@@H]1CCCN1C3` are 54 nM and 43 nM.
`COc1ccc2c3c(c4cc(OC)c(OC)cc4c2c1)C[C@H]1CCCN1C3` [(-)-ANTOFINE]: the values for the IC50 in test [1] and in test [2] were 14 nM and 16 nM, respectively.
In the case of `COC(=O)c1ccccc1-c1c2ccc(=N)cc-2oc2cc(N)ccc12.Cl` [RHODAMINE123], the IC50 is > 500000 nM in test [1] and 2200 nM in test [2]. For the same molecule, in test [3], the “Ratio IC50” value is listed as >225.
For `COc1cc2c3c(c4cc(OC)c(OC)cc4c2cc1OC)CN1CCC[C@@H]1C3` [TYLOPHORINE], the figures for the IC50 in test [1] and in test [2] were 173 nM and 214 nM, respectively.
Consider `CC[C@]1(O)C[C@@H]2CN(CCc3c([nH]c4ccccc34)[C@@](C(=O)OC)(c3cc4c(cc3OC)N(C)[C@H]3[C@@](O)(C(=O)OC)[C@H](OC(C)=O)[C@]5(CC)C=CCN6CC[C@]43[C@@H]65)C2)C1` [VINBLASTINE], for which, in test [3], the “Ratio IC50” value is 210.

These data come from ChEMBL document CHEMBL1150633, “In vitro cytotoxic activity of phenanthroindolizidine alkaloids from Cynanchum vincetoxicum and Tylophora tanakae against drug-sensitive and multidrug-resistant cancer cells” (J Nat Prod, 2002).
